Shown are actives, neighbours in structure and some others; about 1.5% of the full set was active somewhere.
Myeloid diff MLP = compounds promoting myeloid differentiation; ER-HoxA9 myeloid progenitors, lysozyme-GFP differentiation, flow cytometry; calls only at 10 µM; actives 1% (n = 360,000); AID 624256;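 active means normalized GFP-positive differentiation at or above the plate's own cutoff, the solvent-only control mean plus 3 SD; inconclusive means no clear call, values can overlap the other calls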;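 further: cells exposed to compound for four days before flow analysis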
SENP1 FRET inh = blocks the human SENP1 SUMO protease catalytic domain | Q9P0U3 | recombinant SENP1 catalytic domain, CyPet-SUMO1-YPet FRET cleavage | inhibition, % at 10 µM | actives 0.21% (n = 360,000) | AID 624204;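 active means inhibition at least 30% at 10 µM, raw YFP signal under a set limit, fluorescence ratio 0.5 to 1.5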
Target sequence (Q9P0U3 419-644 limits assumed): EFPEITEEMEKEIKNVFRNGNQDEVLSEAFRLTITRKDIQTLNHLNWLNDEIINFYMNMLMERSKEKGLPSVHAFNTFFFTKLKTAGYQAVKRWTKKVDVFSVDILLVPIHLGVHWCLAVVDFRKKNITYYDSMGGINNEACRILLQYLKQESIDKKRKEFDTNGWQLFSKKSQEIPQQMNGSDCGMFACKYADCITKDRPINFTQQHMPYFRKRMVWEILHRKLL
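Material: hSENP1 catalytic domain, recombinant; medium: Tris pH 8 with BME, BSA, NP40 and catalase; compound: single concentration of 10 µM compound, 0.5% DMSO final; technique: FRET read of cyan and yellow fluorescence; timing: 50 min enzyme reaction, room temperature, light-protected; reagent: SFCypet-SUMO1-SFYpet substrate at 25 nM; control set: no-enzyme low, enzyme-DMSO high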
VLA-4 inh = inhibition in a human VLA-4 binding assay; P13612; VLA-4 expressing cells, ligand binding flow cytometry; inhibition, % (about 7 µM as worked out from the volumes in the protocol); actives 0.2% (n = 330,000); in the data active means inhibition above about 50%
Platelet DG rel = platelet dense granule release activity; actives 0.22% (n = 300,000); AID 1663; human platelet-rich plasma, SFLLRN dense granule ATP release, luminescence; inhibition, %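 (compounds screened at 7.5 µM in platelet-rich plasma)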;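 active means mean replicate score, as percent of positive control, at or above 50; inconclusive means mean below 50 but at least one replicate at or above 50; inactive means mean and every replicate below 50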
Numbers stand for hits; n = inactive; u = inconclusive; x = not tested or not shown; + = active, no number.

SMILES	Myeloid diff MLP	SENP1 FRET inh	VLA-4 inh	Platelet DG rel
Cc1ccn2c(NC3CCCCC3)c(-c3cccc(-c4cccc(Cl)c4)c3)nc2c1	+	n	n	n
O=C(NCCN1CCOCC1)c1ccccc1Cl	n	n	n	n
CC(C)(O)C#Cc1ccc(C(=O)N2CCCC(CNS(=O)(=O)c3cccs3)C2)o1 (stereo not given)	+	n	n	n
Nc1ccc2ncccc2c1N	+	n	n	x
O=c1cnn(Cc2c(Cl)cccc2Cl)c2ccccc12	+	n	n	n
CCC1Oc2ccc(C)cc2N(CC(=O)NCCN2CCOCC2)C1=O (stereo not given)	n	n	n	n
COc1ccc(/C(O)=C/c2nc3ccccc3n(-c3ccccc3)c2=O)cc1	+	n	n	n
C[C@@H]1CC=C[C@H]2[C@H]1C(=O)N(Cc1ccccc1)[C@H]2c1ccc(-c2ccoc2)cc1F	n	n	n	n
COc1ccc(Nc2nc(N3CCOCC3)nc(N3CCOCC3)n2)cc1Cl	n	n	n	n
CC(CCN1C(N(C)C)=NC[C@@H]1C)c1ccccc1 (stereo not given in full)	n	n	n	x
c1ccc2nc(-c3ccncc3)ccc2c1	n	n	n	n
CCOC(=O)c1sc2nc(CC(=O)OC)nc(NCc3ccco3)c2c1C	+	n	x	n
CCOc1ccc2nc(N3CCC(C(=O)N4CCN(C(=O)c5ccco5)CC4)CC3)sc2c1	n	n	n	n
CC(C)OC(=O)c1cc(C(=O)c2cc(Cl)ccc2O)coc1=N	+	n	n	n
COc1ccc(Cc2nnc(NC(=O)c3ccc(OC)c(OC)c3)s2)cc1	n	n	n	n
N#CC1(NC(=O)COC(=O)c2cc(=O)[nH]c3ccccc23)CCCCC1	x	n	n	n
O=C(c1ccc(-c2ccccc2Cl)o1)N1CCN(S(=O)(=O)c2cccs2)CC1	n	n	n	n
CC(=O)N(C)c1cccc([N+](=O)[O-])c1	n	n	n	n
CC1(C)CCN2CCC(C)(C)c3c(O)ccc1c32	+	n	n	n
O=C(c1cc(COc2cccc(C(F)(F)F)c2)on1)N1CCC(c2ccncc2)CC1	u	n	n	n
O=[N+]([O-])c1c(Nc2ccccn2)cc(Cl)c2nonc12	u	n	n	59
O=C(c1ccncc1)N(Cc1ccccc1)Cc1nc2ccccc2c(=O)[nH]1	+	n	n	n
O=C(NCc1ccc(OC(F)(F)F)cc1)c1cccc2c1C(=O)c1ccc(N3CCC(Cc4ccccc4)CC3)cc1S2(=O)=O	+	n	n	x
CC(=O)NCCCc1nc2ccccc2n1Cc1c(F)cccc1Cl	n	n	n	n
O=C(NCCN1CCN(C(=O)c2ccc(F)cc2)CC1)C(=O)NCc1ccccc1	n	n	n	n
SMILES	Myeloid diff MLP	SENP1 FRET inh	VLA-4 inh	Platelet DG rel
Cc1occc1C(=O)NCc1nc(-c2ccccc2)no1	n	n	n	n
C=C[C@@H](C)N(Cc1ccc(OC)cc1)S(=O)(=O)N(Cc1ccccc1)[C@H](C=C)C(C)C	n	n	n	x
O=C1C=CC2(O[C@H](c3ccccc3)[C@@H](c3ccccc3)O2)[C@H](Sc2ccccc2O)C1	+	n	x	x
Nc1ccc(-c2cc3ccccc3oc2=O)cc1	n	n	n	n
Cc1cc(OCC(O)CN2CCCC2)cc(C)c1Cl (stereo not given)	u	n	n	n
Cn1cc(-c2cc(C(=O)O)on2)cn1	n	n	n	n
Cc1ccc(-c2cc(C(=O)N3CCOCC3)c3ccccc3n2)cc1	n	n	n	n
Cc1cc(C)c2c(c1)NC(C(=O)O)C1CC=CC21 (stereo not given)	+	n	n	n
CC[C@H]1c2[nH]c3ccccc3c2C[C@@H]2C(=O)N(c3ccc(F)cc3)C(=O)N21	+	n	n	n
CC[n+]1ccc(/C=C/c2ccc(N(C)C)cc2)c2ccccc21	+	n	x	x
O=c1c2c(-c3ccc([N+](=O)[O-])cc3)ccnc2[nH]n1-c1ccccc1	n	n	n	n
COc1ccc(C(=O)Nc2ccccc2C(=O)N/N=C/c2ccccn2)cc1OC	+	n	n	56
COc1ccc(/C=C/C(=O)OC(C)CN2CCCCC2)cc1 (stereo not given)	n	n	n	n
CCCOc1ccc(C(=O)N2CCCC2C(=O)O)cc1 (stereo not given)	n	n	n	n
FC(F)(F)c1ccccc1Cc1c(-c2ccc(Cl)cc2)nc2ccc(Cl)cn12	n	n	x	x
Clc1ccc(-n2nnc(-c3cccnc3)n2)cc1Cl	+	n	n	n
NC(=O)c1nsc(C(=O)N(Cc2ccc(F)cc2)C(C(=O)NCC2CCCO2)c2ccc(O)cc2)c1N (stereo not given)	n	n	x	n
CSc1nsc(/C=C/Nc2ccc(C(=O)O)cc2)c1C#N	n	n	n	n
Cc1cccc(NC(=O)Cn2nnc(-c3cccs3)n2)c1C	+	n	n	n
COc1ccc(OC)c(C(C)NC(C)=O)c1 (stereo not given)	+	n	n	n
COC(=O)c1cn(NC(=O)Cn2nc([N+](=O)[O-])c(Br)c2C)c(=O)c2ccccc12	n	n	n	n
Cc1sc2nc(CSCC(=O)Nc3ccccc3C#N)[nH]c(=O)c2c1C	+	n	n	n
CN1CCN(S(=O)(=O)c2ccc(C#N)cc2)C(c2ccccc2)C1 (stereo not given)	n	n	n	x
Nc1nc(CCl)nc(Nc2ccccc2)n1	n	n	n	n
COc1ccc(/C=N/N(C)c2cc(=O)n(C)c(=O)[nH]2)cc1OC	n	n	n	74
SMILES	Myeloid diff MLP	SENP1 FRET inh	VLA-4 inh	Platelet DG rel
Cc1ccc2c(c1)c(C)cc[n+]2Cc1ccccc1	+	n	n	n
O=[N+]([O-])c1cccc(OCC(O)CN2CCN(S(=O)(=O)c3cc(Cl)ccc3Cl)CC2)c1 (stereo not given)	n	n	n	n
COC(=O)c1c(NC(=O)c2ccccc2N(C)S(=O)(=O)c2ccccc2)sc2c1CCCC2	+	n	x	n
C[C@@H]1[C@@H](Sc2ccccc2)CC(=O)O[C@@H]1c1ccc(-c2ccccc2)cc1	u	n	n	n
CCc1ccc(-c2cc(C)no2)cc1S(=O)(=O)N1CCN(c2ccc(F)cc2)CC1	+	n	n	n
C=C1c2cccc(O)c2C(O)=C2C(=O)[C@]3(O)C(O)=C(C(N)=O)C(=O)[C@@H](N(C)C)[C@@H]3[C@@H](O)[C@H]12	n	31	n	n
Cc1ccc(S(=O)(=O)N2CCN(S(=O)(=O)N3CCCCCC3)CC2)cc1	n	n	n	n
COc1cccc(OCCNC(=O)c2ccc(C)cc2)c1	+	n	n	n
CC(=O)N1CN(C2CC(C)(C)NC(C)(C)C2)Cc2c1sc1c2CCCC1	n	n	n	n
CCCCCc1ccc(-c2ccc(/C=C/C(N)=O)cc2)nc1	+	n	n	n
COc1ccccc1NC(=S)N(Cc1ccco1)Cc1cc2ccc(C)c(C)c2[nH]c1=O	u	n	n	n
CC(=O)N1CCc2cc(S(=O)(=O)NCCC(=O)N3CCN(Cc4ccccc4)CC3)ccc21	n	n	n	x
COc1ccccc1Cc1c(C2CCCCC2)nc2ccc(Br)cn12	n	n	x	x
